According to ChEMBL document CHEMBL1799931, “Synthesis, evaluation and metabolic studies of radiotracers containing a 4-(4-[18F]-fluorobenzyl)piperidin-1-yl moiety for the PET imaging of NR2B NMDA receptors” (Eur J Med Chem, 2011):
Values belong to the molecule of their own block, whether it stands above or below them.

Key:
[1] = target: T1, Glutamate NMDA receptor; GRIN1/GRIN2B (Homo sapiens, UniProt Q05586+Q13224); assay: Antagonist activity at human NR1a/NR2B receptor expressed in mouse fibroblast LMTK cells assessed as inhibition of Glu/Gly induced Ca2+ influx; type: functional, cell-based
[2] = target: T1, Glutamate NMDA receptor; GRIN1/GRIN2B; assay: Antagonist activity against NR1a/NR2B receptor transfected in human HEK293 cells assessed as inhibition of NMDA-induced Ca2+ influx; type: functional, cell-based
Mus musculus = assay: Analgesic activity in po dosed mouse assessed as licking behavior measured after 20 to 25 mins by formalin test; type: functional, organism-based
Thymus [3] = assay: Biodistribution in Sprague-Dawley rat thymus at 3.2 to 18.6 MBq, iv after 90 mins by micro PET analysis; type: ADME, organism-based; details: in vivo, 1.5 h
In short: (§1)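 Male Sprague-Dawley rats (235-310 g) under isoflurane got 18F radiotracer (3.2-18.6 MBq) by tail-vein catheter, n = 2. Dynamic microPET scan for 90 min, then ex vivo tissue counting at 90 min post-injection. Values are %ID/g ± SEM.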

Lung [4] = assay: Biodistribution in Sprague-Dawley rat lung at 3.2 to 18.6 MBq, iv after 90 mins by micro PET analysis; type: ADME, organism-based; details: in vivo, 1.5 h; in short: as §1
Heart [5] = assay: Biodistribution in Sprague-Dawley rat heart at 3.2 to 18.6 MBq, iv after 90 mins by micro PET analysis; type: ADME, organism-based; details: in vivo, 1.5 h; in short: as §1
Pancreas [6] = assay: Biodistribution in Sprague-Dawley rat pancreas at 3.2 to 18.6 MBq, iv after 90 mins by micro PET analysis; type: ADME, organism-based; details: in vivo, 1.5 h; in short: as §1
Liver [7] = assay: Biodistribution in Sprague-Dawley rat liver at 3.2 to 18.6 MBq, iv after 90 mins by micro PET analysis; type: ADME, organism-based; details: in vivo, 1.5 h; in short: as §1
Spleen [8] = assay: Biodistribution in Sprague-Dawley rat spleen at 3.2 to 18.6 MBq, iv after 90 mins by micro PET analysis; type: ADME, organism-based; details: in vivo, 1.5 h; in short: as §1
Kidney [9] = assay: Biodistribution in Sprague-Dawley rat kidney at 3.2 to 18.6 MBq, iv after 90 mins by micro PET analysis; type: ADME, organism-based; details: in vivo, 1.5 h; in short: as §1
[10] = Biodistribution in Sprague-Dawley rat urine at 3.2 to 18.6 MBq, iv after 90 mins by micro PET analysis; type: ADME, organism-based; details: in vivo, 1.5 h; in short: as §1
Rattus norvegicus [11] = assay: Biodistribution in Sprague-Dawley rat bladder at 3.2 to 18.6 MBq, iv after 90 mins by micro PET analysis; type: ADME, organism-based, Urinary bladder; details: in vivo, 1.5 h; in short: as §1
Intestine [12] = assay: Biodistribution in Sprague-Dawley rat intestine at 3.2 to 18.6 MBq, iv after 90 mins by micro PET analysis; type: ADME, organism-based; details: in vivo, 1.5 h; in short: as §1
Muscle tissue [13] = assay: Biodistribution in Sprague-Dawley rat muscle at 3.2 to 18.6 MBq, iv after 90 mins by micro PET analysis; type: ADME, organism-based; details: in vivo, 1.5 h; in short: as §1
[14] = Biodistribution in Sprague-Dawley rat fat at 3.2 to 18.6 MBq, iv after 90 mins by micro PET analysis; type: ADME, organism-based, Adipose tissue; details: in vivo, 1.5 h; in short: as §1
Brain [15] = assay: Biodistribution in Sprague-Dawley rat brain at 3.2 to 18.6 MBq, iv after 90 mins by micro PET analysis; type: ADME, organism-based; details: in vivo, 1.5 h; in short: as §1
Bone [16] = assay: Biodistribution in Sprague-Dawley rat bone at 3.2 to 18.6 MBq, iv after 90 mins by micro PET analysis; type: ADME, organism-based, Bone element; details: in vivo, 1.5 h; in short: as §1
Rattus norvegicus [17] = assay: Biodistribution in Sprague-Dawley rat cartilage at 3.2 to 18.6 MBq, iv after 90 mins by micro PET analysis; type: ADME, organism-based, Cartilage tissue; details: in vivo, 1.5 h; in short: as §1
[18] = Metabolic stability in Sprague-Dawley rat plasma assessed as half life by radio thin layer chromatography analysis; type: ADME, cell-free
In short: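 Anesthetized male Sprague-Dawley rats (235-330 g) given radiotracer (3.2-15.1 MBq). Femoral arterial blood was sampled over 90 min and plasma gamma-counted. Plasma was diluted with acetonitrile, centrifuged and run on silica radio-TLC with cold reference, giving parent and radiometabolite fractions.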

Muscle tissue [19] = assay: Biodistribution in Sprague-Dawley rat muscle at 3.2 to 18.6 MBq, iv after 120 mins by micro PET analysis; type: ADME, organism-based; details: in vivo, 2 h
In short: (§2)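 Male Sprague-Dawley rats (235-310 g) under isoflurane got 18F radiotracer (3.2-18.6 MBq) by tail-vein catheter, n = 3. Dynamic microPET scan for 120 min, then ex vivo tissue counting at 120 min post-injection. Values are %ID/g ± SEM.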

[20] = Biodistribution in Sprague-Dawley rat fat at 3.2 to 18.6 MBq, iv after 120 mins by micro PET analysis; type: ADME, organism-based, Adipose tissue; details: in vivo, 2 h; in short: as §2
Brain [21] = assay: Biodistribution in Sprague-Dawley rat brain at 3.2 to 18.6 MBq, iv after 120 mins by micro PET analysis; type: ADME, organism-based; details: in vivo, 2 h; in short: as §2
Bone [22] = assay: Biodistribution in Sprague-Dawley rat bone at 3.2 to 18.6 MBq, iv after 120 mins by micro PET analysis; type: ADME, organism-based, Bone element; details: in vivo, 2 h; in short: as §2
Thymus [23] = assay: Biodistribution in Sprague-Dawley rat thymus at 3.2 to 18.6 MBq, iv after 120 mins by micro PET analysis; type: ADME, organism-based; details: in vivo, 2 h; in short: as §2
Lung [24] = assay: Biodistribution in Sprague-Dawley rat lung at 3.2 to 18.6 MBq, iv after 120 mins by micro PET analysis; type: ADME, organism-based; details: in vivo, 2 h; in short: as §2
Heart [25] = assay: Biodistribution in Sprague-Dawley rat heart at 3.2 to 18.6 MBq, iv after 120 mins by micro PET analysis; type: ADME, organism-based; details: in vivo, 2 h; in short: as §2
Pancreas [26] = assay: Biodistribution in Sprague-Dawley rat pancreas at 3.2 to 18.6 MBq, iv after 120 mins by micro PET analysis; type: ADME, organism-based; details: in vivo, 2 h; in short: as §2
Liver [27] = assay: Biodistribution in Sprague-Dawley rat liver at 3.2 to 18.6 MBq, iv after 120 mins by micro PET analysis; type: ADME, organism-based; details: in vivo, 2 h; in short: as §2
Spleen [28] = assay: Biodistribution in Sprague-Dawley rat spleen at 3.2 to 18.6 MBq, iv after 120 mins by micro PET analysis; type: ADME, organism-based; details: in vivo, 2 h; in short: as §2
Kidney [29] = assay: Biodistribution in Sprague-Dawley rat kidney at 3.2 to 18.6 MBq, iv after 120 mins by micro PET analysis; type: ADME, organism-based; details: in vivo, 2 h; in short: as §2
[30] = Biodistribution in Sprague-Dawley rat urine at 3.2 to 18.6 MBq, iv after 120 mins by micro PET analysis; type: ADME, organism-based; details: in vivo, 2 h; in short: as §2
Rattus norvegicus [31] = assay: Biodistribution in Sprague-Dawley rat bladder at 3.2 to 18.6 MBq, iv after 120 mins by micro PET analysis; type: ADME, organism-based, Urinary bladder; details: in vivo, 2 h; in short: as §2
Intestine [32] = assay: Biodistribution in Sprague-Dawley rat intestine at 3.2 to 18.6 MBq, iv after 120 mins by micro PET analysis; type: ADME, organism-based; details: in vivo, 2 h; in short: as §2
Hippocampus = assay: Biodistribution in Sprague-Dawley rat hippocampus at 3.2 to 18.6 MBq, iv after 120 mins by micro PET analysis; details: in vivo, 2 h
Cerebellum = assay: Biodistribution in Sprague-Dawley rat cerebellum at 3.2 to 18.6 MBq, iv after 120 mins by micro PET analysis; details: in vivo, 2 h
[33] = target: T1, Glutamate NMDA receptor; GRIN1/GRIN2B; assay: Displacement of [3H]-Ro-256981 from recombinant NR1/NR2B receptor; type: protein-complex assay
[34] = target: Glutamate NMDA receptor; GRIN1/GRIN2A (Homo sapiens) (UniProt Q05586+Q12879); assay: Antagonist activity against NR1a/NR2A receptor transfected in human HEK293 cells assessed as inhibition of NMDA-induced Ca2+ influx at 10 uM; type: functional, cell-based
In short: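 HEK293 cells co-transfected 1:1 with NR1-1a plus NR2A-GFP or NR2B-GFP, D-APV (100 µM) after transfection, used at 24 h. Cells loaded with Fura-2/AM 45 min at 37 °C, then held in HBBSS with glycine, pH 7.45, at room temperature under perfusion. NMDA 100 µM for 30 s; ligands applied 60 s before and during.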

Rattus norvegicus [35] = assay: Analgesic activity against carrageenan-induced mechanical hyperalgesia in iv dosed rat; type: functional
[36] = Half life in rat plasma; type: ADME, cell-free
[37] = Metabolic stability in Sprague-Dawley rat assessed as unmetabolized parent compound in urine at 10 mg/kg, iv after 1 hr by MS/MS analysis; type: ADME, organism-based; set-up: dose 10 mg/kg, route intravenous; details: in vivo
In short: (§3)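 Two anesthetized male Sprague-Dawley rats got 10 mg/kg in sterile water by tail vein; two controls got sterile water at 1 mL/kg. Rats were kept awake 1 h, then decapitated. Plasma and urine went to LC-MS/MS, full scans compared with control.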

Plasma = assay: Metabolic stability in Sprague-Dawley rat assessed as unmetabolized parent compound in plasma at 10 mg/kg, iv after 1 hr by MS/MS analysis; type: ADME, organism-based; set-up: dose 10 mg/kg, route intravenous; details: in vivo; in short: as §3

T1 sequence (Q13224 whole entry, other chains not shown): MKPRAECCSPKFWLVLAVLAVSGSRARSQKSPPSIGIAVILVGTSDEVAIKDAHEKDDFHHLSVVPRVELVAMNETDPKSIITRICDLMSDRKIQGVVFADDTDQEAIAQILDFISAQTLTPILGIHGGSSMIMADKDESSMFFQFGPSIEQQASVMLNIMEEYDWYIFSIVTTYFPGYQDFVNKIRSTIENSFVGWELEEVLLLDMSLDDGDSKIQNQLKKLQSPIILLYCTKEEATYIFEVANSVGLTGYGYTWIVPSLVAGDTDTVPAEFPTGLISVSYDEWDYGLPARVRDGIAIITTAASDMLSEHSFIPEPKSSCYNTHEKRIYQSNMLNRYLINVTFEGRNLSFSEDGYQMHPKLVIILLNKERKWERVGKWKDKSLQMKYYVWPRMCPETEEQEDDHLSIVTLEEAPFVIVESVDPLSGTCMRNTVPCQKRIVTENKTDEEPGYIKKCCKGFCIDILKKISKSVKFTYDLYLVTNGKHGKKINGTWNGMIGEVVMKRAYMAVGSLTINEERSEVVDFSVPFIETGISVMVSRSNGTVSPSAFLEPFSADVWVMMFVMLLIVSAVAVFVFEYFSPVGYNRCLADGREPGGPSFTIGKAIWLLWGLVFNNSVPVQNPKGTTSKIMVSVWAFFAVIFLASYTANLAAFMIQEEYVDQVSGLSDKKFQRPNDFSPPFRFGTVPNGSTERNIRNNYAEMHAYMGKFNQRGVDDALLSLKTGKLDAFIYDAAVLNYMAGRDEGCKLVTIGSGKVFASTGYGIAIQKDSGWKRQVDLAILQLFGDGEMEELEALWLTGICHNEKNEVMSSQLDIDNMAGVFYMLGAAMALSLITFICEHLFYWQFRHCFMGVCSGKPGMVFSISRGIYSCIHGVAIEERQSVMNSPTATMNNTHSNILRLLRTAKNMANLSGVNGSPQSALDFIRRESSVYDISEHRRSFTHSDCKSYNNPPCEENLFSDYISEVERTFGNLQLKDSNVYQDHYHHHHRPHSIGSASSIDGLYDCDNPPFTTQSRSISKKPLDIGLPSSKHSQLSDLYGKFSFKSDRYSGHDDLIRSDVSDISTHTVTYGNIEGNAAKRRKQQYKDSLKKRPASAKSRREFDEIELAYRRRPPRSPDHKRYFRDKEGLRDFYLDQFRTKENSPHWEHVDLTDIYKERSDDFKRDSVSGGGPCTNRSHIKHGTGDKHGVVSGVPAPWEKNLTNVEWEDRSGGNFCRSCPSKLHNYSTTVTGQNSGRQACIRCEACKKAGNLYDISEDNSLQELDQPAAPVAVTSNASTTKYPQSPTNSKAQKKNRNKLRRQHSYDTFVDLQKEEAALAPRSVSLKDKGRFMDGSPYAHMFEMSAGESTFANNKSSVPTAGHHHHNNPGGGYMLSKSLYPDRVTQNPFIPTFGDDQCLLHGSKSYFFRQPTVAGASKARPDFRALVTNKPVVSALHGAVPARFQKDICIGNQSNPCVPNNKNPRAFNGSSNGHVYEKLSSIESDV

SMILES: CS(=O)(=O)Nc1ccc2nc(CN3CCC(Cc4ccccc4)CC3)[nH]c2c1
IC50 [1]: 1.4 nM
IC50 [2]: 50.3 nM

SMILES: Cc1ccc(CC2CCN(C(=O)C(=O)Nc3ccc4c(c3)CC(=O)N4)CC2)cc1
ED50 (Mus musculus): 0.5 mg/kg

SMILES: [18F]c1ccc(CC2CCNCC2)cc1
Drug uptake (Thymus [3]): 0.187 % ID/g
Drug uptake (Lung [4]): 0.507 % ID/g
Drug uptake (Heart [5]): 0.135 % ID/g
Drug uptake (Pancreas [6]): 0.285 % ID/g
Drug uptake (Liver [7]): 2.307 % ID/g
Drug uptake (Spleen [8]): 0.322 % ID/g
Drug uptake (Kidney [9]): 1.206 % ID/g
Drug uptake [10]: 10.125 % ID/g
Drug uptake (Rattus norvegicus [11]): 0.542 % ID/g
Drug uptake (Intestine [12]): 0.902 % ID/g
Drug uptake (Muscle tissue [13]): 0.145 % ID/g
Drug uptake [14]: 0.052 % ID/g
Drug uptake (Brain [15]): 0.395 % ID/g
Drug uptake (Bone [16]): 0.75 % ID/g
Drug uptake (Rattus norvegicus [17]): 2.312 % ID/g
half-life [18]: 10 min

SMILES: Oc1ccc2nc(CN3CCC(Cc4ccccc4)CC3)[nH]c2c1
ED50 (Rattus norvegicus [35]): 3.3 mg/kg
half-life [36]: > 480 min
IC50 [2]: 209 nM

Now from value to molecule:

Drug uptake (Muscle tissue [19]): 0.044 % ID/g
Drug uptake [20]: 0.098 % ID/g
Drug uptake (Brain [21]): 0.035 % ID/g
Drug uptake (Bone [22]): 1.576 % ID/g
Drug uptake (Thymus [23]): 0.225 % ID/g
half-life [18]: 35 min
Drug uptake (Lung [24]): 0.445 % ID/g
Drug uptake (Heart [25]): 0.068 % ID/g
Drug uptake (Pancreas [26]): 0.391 % ID/g
Drug uptake (Liver [27]): 2.255 % ID/g
Drug uptake (Spleen [28]): 0.305 % ID/g
Drug uptake (Kidney [29]): 0.384 % ID/g
Drug uptake [30]: 1.327 % ID/g
Drug uptake (Rattus norvegicus [31]): 0.373 % ID/g
Drug uptake (Intestine [32]): 0.188 % ID/g
Drug uptake (Hippocampus): 0.037 % ID/g
Drug uptake (Cerebellum): 0.035 % ID/g
SMILES: Oc1ccc2[nH]c(CN3CCC(Cc4ccc([18F])cc4)CC3)nc2c1

IC50 [33]: 8 nM
SMILES: O=C(Nc1ccc2[nH]c(=O)[nH]c2c1)C(=O)N1CCC(Cc2ccccc2)CC1

IC50 [2]: 830 nM
inhibition [34]: 14.5%
SMILES: O=C1Cc2cc(NC(=O)C(=O)N3CCC(Cc4ccc(F)cc4)CC3)ccc2N1

IC50 [2]: 57.7 nM
SMILES: CS(=O)(=O)Nc1ccc2[nH]c(CN3CCC(Cc4ccc(F)cc4)CC3)nc2c1

Stability [37]: Unstable
Stability (Plasma): Unstable
SMILES: Fc1ccc(CC2CCNCC2)cc1
